# Biological target: T1, UniProt Q924H8
# T1 sequence (whole entry): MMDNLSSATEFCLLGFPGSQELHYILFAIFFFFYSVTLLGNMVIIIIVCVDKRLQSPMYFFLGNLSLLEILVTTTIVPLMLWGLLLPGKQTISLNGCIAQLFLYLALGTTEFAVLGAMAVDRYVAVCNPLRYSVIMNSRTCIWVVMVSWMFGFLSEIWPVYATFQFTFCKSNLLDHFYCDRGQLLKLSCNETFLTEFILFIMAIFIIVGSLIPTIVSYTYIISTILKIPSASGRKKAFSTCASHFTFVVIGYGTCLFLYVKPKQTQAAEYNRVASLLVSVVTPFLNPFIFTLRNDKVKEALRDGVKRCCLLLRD
# Conditions: stereoisomer not certain
# How it was run: (§1)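 Assay methods differ from source to source, frequently being transient luciferase assays in mammalian cell lines. For each receptor–molecule pair, the label responsive (active) applies when the original authors judged the measured signal statistically different from baseline, and non-responsive (inactive) applies otherwise.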
row,Structure (SMILES),odorant receptor agonist call
1,C=C(C)C1CCC(C)C(=O)C1 (centres undefined),inactive
2,CCCCCOC(=O)CCCCC,inactive
3,CCCCCCC(C)=O,inactive
4,CCCCCCCCCS,active
5,CCCC(=O)C(C)=O,inactive
6,CCCCC(=O)CC,inactive
7,CCCCCCCC(C)=O,inactive
8,CCCCCC1=C(C)CCC1=O,inactive
9,CCCCOC=O,inactive
10,CC(=O)OCc1ccccc1,inactive
11,CC(=O)Oc1ccccc1,inactive
12,CCCCCCOC(C)=O,inactive
13,CC(C)=CCCC(C)CCO (centres undefined),inactive
14,CC12CCC(CC1=O)C2(C)C (centres undefined),inactive
15,CCC(=O)O,inactive
16,O=C1CCOc2ccccc21,inactive

# Biological target: T2, UniProt Q924X8
# T2 sequence (whole entry): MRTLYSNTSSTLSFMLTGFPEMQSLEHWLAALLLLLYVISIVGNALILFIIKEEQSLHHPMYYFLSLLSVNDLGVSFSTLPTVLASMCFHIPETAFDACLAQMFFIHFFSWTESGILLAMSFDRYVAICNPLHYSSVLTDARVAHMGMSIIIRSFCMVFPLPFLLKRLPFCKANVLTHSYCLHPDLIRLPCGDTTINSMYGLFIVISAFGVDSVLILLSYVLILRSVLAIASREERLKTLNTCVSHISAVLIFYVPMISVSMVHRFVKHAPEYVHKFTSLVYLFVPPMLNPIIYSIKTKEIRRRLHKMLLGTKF
# Conditions: stereoisomer not certain
# How it was run: as §1
row,Structure (SMILES),odorant receptor agonist call
1,CCCCCCC(=O)[O-].[H+],inactive
2,O=C([O-])CCCCC(=O)[O-].[H+].[H+],active
3,O=C(O)CCCCBr,active
4,CCCCCCCC(=O)[O-].[H+],inactive
5,O=C(O)CCCCCC(=O)O,active
6,O=C(O)CCCBr,active
7,CCCCCO,inactive

# Biological target: T3, UniProt Q99NH4
# T3 sequence (whole entry): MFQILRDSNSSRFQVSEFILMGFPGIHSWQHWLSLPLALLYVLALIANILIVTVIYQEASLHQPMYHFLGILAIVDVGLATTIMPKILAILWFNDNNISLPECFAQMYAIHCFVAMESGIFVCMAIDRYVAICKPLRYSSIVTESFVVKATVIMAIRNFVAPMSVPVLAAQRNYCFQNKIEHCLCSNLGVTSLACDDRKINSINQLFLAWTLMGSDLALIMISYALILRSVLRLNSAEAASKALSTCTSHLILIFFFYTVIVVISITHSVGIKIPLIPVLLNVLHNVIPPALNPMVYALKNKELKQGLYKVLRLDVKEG
# Conditions: stereoisomer not certain
# How it was run: as §1
row,Structure (SMILES),odorant receptor agonist call
1,O=C(O)CCCCCCCCCBr,inactive
2,O=C([O-])CCCCC(=O)[O-].[H+].[H+],inactive
3,O=C(O)CCCCBr,inactive
4,O=C([O-])CCCC(=O)[O-].[H+].[H+],inactive
5,CCCCCCCC(=O)[O-].[H+],active
6,O=C(O)CCCCCC(=O)O,inactive
7,CCCCCCCCCCCC(=O)O,inactive
8,O=C([O-])CCC(=O)[O-].[H+].[H+],inactive
9,O=C(O)CCCBr,inactive
10,O=C(O)CCCCCCCCCC(=O)O,inactive
11,CCCCCCCCCCC(=O)O,inactive
12,CCCCCO,inactive
13,O=C(O)CCCCCCCCCCC(=O)O,inactive

# Biological target: T4, UniProt Q9EPN9
# T4 sequence (whole entry): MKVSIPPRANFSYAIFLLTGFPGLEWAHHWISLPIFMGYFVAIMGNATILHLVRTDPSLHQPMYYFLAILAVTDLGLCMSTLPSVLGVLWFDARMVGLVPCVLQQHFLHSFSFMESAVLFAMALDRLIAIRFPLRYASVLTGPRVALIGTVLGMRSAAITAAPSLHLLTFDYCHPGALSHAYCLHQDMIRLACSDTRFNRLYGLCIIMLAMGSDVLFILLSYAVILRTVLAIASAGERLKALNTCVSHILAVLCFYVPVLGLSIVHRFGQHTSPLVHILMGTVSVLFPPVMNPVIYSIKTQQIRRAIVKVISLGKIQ
# Conditions: stereoisomer not certain
# How it was run: as §1
row,Structure (SMILES),odorant receptor agonist call
1,C=C(C)C1CCC(C)C(=O)C1 (centres undefined),inactive
2,CCCCCOC(=O)CCCCC,inactive
3,CCCCCCC(C)=O,inactive
4,CCCCCCCCCS,inactive
5,CCCCCCC(=O)[O-].[H+],inactive
6,CCCC(=O)C(C)=O,inactive
7,CCCCOC(=O)C(C)OC(=O)CCC (centres undefined),inactive
8,CCCCC(=O)CC,inactive
9,CCCCCCCC(C)=O,inactive
10,O=c1ccc2ccccc2o1,inactive
11,CCCCCCCC(=O)[O-].[H+],inactive
12,CCCCCC1=C(C)CCC1=O,inactive
13,CCCC(C)=O,inactive
14,CCCCOC=O,inactive
15,CC(=O)OCc1ccccc1,inactive
16,CC(=O)Oc1ccccc1,inactive
17,CCCCCCOC(C)=O,inactive
18,CC(C)=CCCC(C)CCO (centres undefined),inactive
19,CC12CCC(CC1=O)C2(C)C (centres undefined),inactive
20,CCC(C(=O)O)c1ccccc1 (centres undefined),active
21,CCC(=O)O,inactive
22,CCCCCO,inactive
23,O=C1CCOc2ccccc21,inactive

# Biological target: UniProt Q9R0K2
# Sequence (Q9R0K2 as listed by the source): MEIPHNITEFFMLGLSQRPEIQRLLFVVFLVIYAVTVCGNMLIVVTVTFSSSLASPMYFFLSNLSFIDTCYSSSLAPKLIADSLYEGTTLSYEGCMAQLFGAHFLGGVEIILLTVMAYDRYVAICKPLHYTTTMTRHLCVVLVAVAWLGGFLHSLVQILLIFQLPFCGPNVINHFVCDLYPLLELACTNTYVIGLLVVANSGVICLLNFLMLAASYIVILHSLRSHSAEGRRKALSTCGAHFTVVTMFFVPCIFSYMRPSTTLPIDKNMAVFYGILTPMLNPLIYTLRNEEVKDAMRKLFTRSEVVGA
# Conditions: stereoisomer not certain
# How it was run: as §1
row,Structure (SMILES),odorant receptor agonist call
1,C=C(C)C1CCC(C)C(=O)C1 (centres undefined),inactive
2,CCCCCOC(=O)CCCCC,inactive
3,CCCCCCC(C)=O,inactive
4,CCCCCCCCCS,inactive
5,CCCCCCC(=O)[O-].[H+],inactive
6,CCCC(=O)C(C)=O,inactive
7,CCCCOC(=O)C(C)OC(=O)CCC (centres undefined),inactive
8,CCCCC(=O)CC,inactive
9,CCCCCCCC(C)=O,inactive
10,O=c1ccc2ccccc2o1,inactive
11,CCCCCCCC(=O)[O-].[H+],inactive
12,CCCCCC1=C(C)CCC1=O,inactive
13,CCCC(C)=O,inactive
14,CCCCOC=O,inactive
15,CC(=O)OCc1ccccc1,inactive
16,CC(=O)Oc1ccccc1,inactive
17,CCCCCCOC(C)=O,inactive
18,CC(C)=CCCC(C)CCO (centres undefined),inactive
19,CC12CCC(CC1=O)C2(C)C (centres undefined),inactive
20,CCC(C(=O)O)c1ccccc1 (centres undefined),inactive
21,CCC(=O)O,inactive
22,CCCCCO,inactive
23,O=C1CCOc2ccccc21,inactive

# Biological target: T5, UniProt Q9WU86
# T5 sequence (whole entry): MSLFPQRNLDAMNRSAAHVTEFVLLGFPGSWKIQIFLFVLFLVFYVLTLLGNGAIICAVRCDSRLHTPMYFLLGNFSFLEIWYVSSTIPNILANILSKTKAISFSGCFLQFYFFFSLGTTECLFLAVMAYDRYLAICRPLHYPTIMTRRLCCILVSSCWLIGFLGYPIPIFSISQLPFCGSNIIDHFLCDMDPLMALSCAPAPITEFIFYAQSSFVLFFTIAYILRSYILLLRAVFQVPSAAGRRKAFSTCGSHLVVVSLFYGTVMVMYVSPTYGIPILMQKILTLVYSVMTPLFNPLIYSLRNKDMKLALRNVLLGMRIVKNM
# Conditions: stereoisomer not certain
# How it was run: as §1
row,Structure (SMILES),odorant receptor agonist call
1,C=C(C)C1CCC(C)C(=O)C1 (centres undefined),inactive
2,CCCCCOC(=O)CCCCC,inactive
3,CCCCCCC(C)=O,inactive
4,CCCCCCCCCS,inactive
5,CCCCCCC(=O)[O-].[H+],inactive
6,CCCC(=O)C(C)=O,inactive
7,CCCCOC(=O)C(C)OC(=O)CCC (centres undefined),inactive
8,CCCCC(=O)CC,inactive
9,CCCCCCCC(C)=O,inactive
10,O=c1ccc2ccccc2o1,active
11,CCCCCCCC(=O)[O-].[H+],inactive
12,CCCCCC1=C(C)CCC1=O,inactive
13,CCCC(C)=O,inactive
14,CCCCOC=O,inactive
15,CC(=O)OCc1ccccc1,inactive
16,CC(=O)Oc1ccccc1,active
17,CCCCCCOC(C)=O,inactive
18,CC(C)=CCCC(C)CCO (centres undefined),inactive
19,CC12CCC(CC1=O)C2(C)C (centres undefined),inactive
20,CCC(C(=O)O)c1ccccc1 (centres undefined),inactive
21,CCC(=O)O,inactive
22,CCCCCO,inactive
23,O=C1CCOc2ccccc21,inactive

# Biological target: T6, UniProt Q9WU94
# T6 sequence (whole entry): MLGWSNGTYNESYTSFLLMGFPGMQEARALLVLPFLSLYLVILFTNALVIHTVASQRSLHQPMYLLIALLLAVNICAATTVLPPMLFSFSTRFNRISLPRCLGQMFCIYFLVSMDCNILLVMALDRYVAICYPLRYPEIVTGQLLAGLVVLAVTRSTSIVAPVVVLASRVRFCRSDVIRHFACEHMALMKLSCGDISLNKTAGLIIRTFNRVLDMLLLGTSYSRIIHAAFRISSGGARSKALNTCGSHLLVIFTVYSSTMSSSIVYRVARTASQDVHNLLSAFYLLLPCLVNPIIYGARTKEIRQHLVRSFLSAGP
# Conditions: stereoisomer not certain
# How it was run: as §1
row,Structure (SMILES),odorant receptor agonist call
1,CCCCCCC(=O)[O-].[H+],inactive
2,O=C([O-])CCCCC(=O)[O-].[H+].[H+],inactive
3,O=C(O)CCCCBr,inactive
4,CCCCOC(=O)CCC,inactive
5,CCCCCCCC(=O)[O-].[H+],inactive
6,O=C(O)CCCCCC(=O)O,inactive
7,CCCC(C)=O,inactive
8,O=C(O)CCCBr,inactive
9,CCCCCO,inactive
